In ChEMBL document CHEMBL1139081, “Rational design, synthesis, and structure-activity relationship of benzoxazolones: new potent mglu5 receptor antagonists based on the fenobam structure” (Bioorg Med Chem Lett, 2007):

Columns and labels:
[1] = target: T1, Metabotropic glutamate receptor 5 (Homo sapiens, UniProt P41594); assay: Binding affinity to mGluR5
[2] = target: T1, Metabotropic glutamate receptor 5; assay: Antagonist activity at mGluR5 assessed as inhibition of Ca2+ […] by FLIPR; format: functional
[3] = Ratio of drug level in brain to plasma in rat after 3 hrs; format: ADME; conditions: brain and plasma
In short: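 Blood/brain partitioning checked 3 h after administration as brain-to-plasma concentration ratio; cerebrospinal fluid concentration also measured, expressed as percentage of plasma concentration.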

[4] = Volume of distribution in rat; format: ADME, organism-based; conditions: in vivo
[5] = Oral bioavailability in rat; format: ADME, organism-based; conditions: in vivo
Mus musculus = species: Mus musculus; assay: Decrease in stress-induced hyperthermia in NMRI mouse; format: functional; conditions: read-out: MED
In short: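 Stress-induced hyperthermia model of anxiety in NMRI mice, read as change in temperature (DT). Oral dosing at 10 and 30 mg/kg, vehicle 0.3% Tween 80 in 0.9% NaCl, 60 min pre-treatment. Each group compared to vehicle by independent t-test.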

[6] = Half life in rat; format: ADME, organism-based; conditions: in vivo
[7] = Clearance in rat; format: ADME, organism-based; conditions: in vivo

T1 sequence (P41594 whole entry): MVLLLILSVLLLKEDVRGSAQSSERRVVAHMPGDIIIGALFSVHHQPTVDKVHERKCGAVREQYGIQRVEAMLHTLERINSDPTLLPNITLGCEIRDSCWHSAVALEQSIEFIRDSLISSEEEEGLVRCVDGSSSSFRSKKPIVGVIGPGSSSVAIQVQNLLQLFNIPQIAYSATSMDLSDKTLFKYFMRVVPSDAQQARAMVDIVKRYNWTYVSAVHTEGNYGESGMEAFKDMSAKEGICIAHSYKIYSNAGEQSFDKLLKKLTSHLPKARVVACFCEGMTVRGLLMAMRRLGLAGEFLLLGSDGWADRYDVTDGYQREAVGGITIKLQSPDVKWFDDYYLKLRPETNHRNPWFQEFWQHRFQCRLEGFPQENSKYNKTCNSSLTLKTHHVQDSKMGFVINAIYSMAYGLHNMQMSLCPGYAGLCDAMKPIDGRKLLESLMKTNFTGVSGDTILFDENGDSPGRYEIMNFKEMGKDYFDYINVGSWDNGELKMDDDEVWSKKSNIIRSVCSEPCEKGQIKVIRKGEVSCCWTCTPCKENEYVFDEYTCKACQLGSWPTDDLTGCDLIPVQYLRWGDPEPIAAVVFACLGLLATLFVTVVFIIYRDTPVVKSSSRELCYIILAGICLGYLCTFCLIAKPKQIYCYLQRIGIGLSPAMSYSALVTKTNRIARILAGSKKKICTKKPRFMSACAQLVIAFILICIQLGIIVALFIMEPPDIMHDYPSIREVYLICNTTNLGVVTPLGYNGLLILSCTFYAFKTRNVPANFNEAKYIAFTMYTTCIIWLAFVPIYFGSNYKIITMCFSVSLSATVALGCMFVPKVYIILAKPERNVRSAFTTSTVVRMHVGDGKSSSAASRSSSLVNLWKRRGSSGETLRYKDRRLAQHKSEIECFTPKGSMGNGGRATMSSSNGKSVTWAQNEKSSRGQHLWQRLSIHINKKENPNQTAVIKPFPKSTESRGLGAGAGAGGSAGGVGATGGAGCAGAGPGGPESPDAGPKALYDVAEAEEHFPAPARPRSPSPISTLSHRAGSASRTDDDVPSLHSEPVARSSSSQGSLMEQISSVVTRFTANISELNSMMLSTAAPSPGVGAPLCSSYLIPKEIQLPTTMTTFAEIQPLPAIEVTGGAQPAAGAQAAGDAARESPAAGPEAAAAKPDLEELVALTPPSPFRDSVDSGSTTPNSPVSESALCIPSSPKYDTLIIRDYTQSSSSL

| Ki [1] | SMILES | further results |
| --- | --- | --- |
| 1970 nM | Cc1nccc(NC(=O)c2cccc3oc(=O)[nH]c23)n1 |  |
| 3800 nM | O=C(Nc1ccc(Cl)cc1)c1cccc2oc(=O)[nH]c12 |  |
| 3100 nM | Cc1cc(NC(=O)c2cccc3oc(=O)[nH]c23)ccn1 |  |
| 3900 nM | COc1cccc(NC(=O)c2cccc3oc(=O)[nH]c23)c1 |  |
| > 10000 nM | O=C(Nc1cccc(Cl)c1)c1cccc2[nH]c(=O)oc12 |  |
| 56 nM | O=C(Nc1cccc(Br)c1)c1cccc2oc(=O)[nH]c12 | IC50 [2]: 94 nM |
| 397 nM | O=C1Cc2cccc(C(=O)Nc3cccc(Cl)c3)c2N1 |  |
| 109 nM | Cc1cccc(NC(=O)c2cccc3oc(=O)[nH]c23)c1 | IC50 [2]: 104 nM |
| 3900 nM | O=C(Nc1cccc(Cl)c1)c1cccc2[nH]c(=O)[nH]c12 |  |
| > 10000 nM | Cn1c(=O)[nH]c2c(C(=O)Nc3cccc(Cl)c3)cccc21 |  |
| > 10000 nM | O=C(Nc1cccc(Cl)c1)c1cccc2nn[nH]c12 |  |
| > 10000 nM | O=C(Nc1cccc(Cl)c1)c1cccc2nc[nH]c12 |  |
| > 10000 nM | CC(=O)Nc1ccccc1C(=O)Nc1cccc(Cl)c1 |  |
| 485 nM | O=C(Nc1cccc(C(F)(F)F)c1)c1cccc2oc(=O)[nH]c12 |  |
| 2900 nM | O=C1COc2cccc(C(=O)Nc3cccc(Cl)c3)c2N1 |  |
| 95 nM | Cc1cccc(NC(=O)c2cccc3oc(=O)[nH]c23)n1 | Kp at 3 h [3]: 0.06; Vd [4]: 0.18 L/kg; bioavailability [5]: 64%; IC50 [2]: 60 nM; minimal effective dose (Mus musculus): 10 mg/kg; half-life [6]: 13.2 min; clearance [7]: 8.2 mL/min/kg |
| 251 nM | O=C(Nc1ccccn1)c1cccc2oc(=O)[nH]c12 |  |
| 68 nM | O=C(Nc1cccc(Cl)c1)c1cccc2oc(=O)[nH]c12 | IC50 [2]: 195 nM |
| 2200 nM | O=C(Nc1ccccc1)c1cccc2oc(=O)[nH]c12 |  |
| > 10000 nM | O=C(Nc1ccccc1Cl)c1cccc2oc(=O)[nH]c12 |  |
| 250 nM | Cc1nc(NC(=O)c2cccc3oc(=O)[nH]c23)cs1 |  |
| 3900 nM | O=C(Nc1cccc(Cl)c1)c1cccc2cc[nH]c12 |  |
| > 10000 nM | O=C(Nc1cc(Cl)cc(Cl)c1)c1cccc2oc(=O)[nH]c12 |  |
| 327 nM | N#Cc1cccc(NC(=O)c2cccc3oc(=O)[nH]c23)c1 |  |
